For orientation: IC50 means the concentration at which inhibition is half-maximal. A word on the inhibition: it is the drop in the measured response relative to a control, in per cent. The term EC50 denotes the midpoint of the concentration-response curve.

Molecules are shown by their SMILES.

These results are taken from ChEMBL document CHEMBL1146654, “3-(7-Azaindolyl)-4-arylmaleimides as potent, selective inhibitors of glycogen synthase kinase-3” (Bioorg Med Chem Lett, 2004).

Experiment [1] addresses T1, Ribosomal protein S6 kinase alpha-5 (Homo sapiens, UniProt O75582). Kind of experiment: (§1) Inhibition of MSK-1 kinase. Also noted: scale not given: the % may be the effect or the level left.
Experiment [2] addresses Mitogen-activated protein kinase 11 (Homo sapiens) (UniProt Q15759). Nature of the experiment: Inhibition of Stress activated protein kinase 2b. Also noted: scale not given: the % may be the effect or the level left.
Experiment [3] addresses Tyrosine-protein kinase Fyn (Homo sapiens) (UniProt P06241). Nature of the experiment: Inhibition of Fyn protein kinase. Also noted: scale not given: the % may be the effect or the level left.
For experiment [4], the target named is T2, Ribosomal protein S6 kinase alpha-3 (Homo sapiens, UniProt P51812). Kind of experiment: (§2) Inhibition of Ribosomal S6 kinase 3. Also noted: scale not given: the % may be the effect or the level left.
T2 sequence (P51812 whole entry): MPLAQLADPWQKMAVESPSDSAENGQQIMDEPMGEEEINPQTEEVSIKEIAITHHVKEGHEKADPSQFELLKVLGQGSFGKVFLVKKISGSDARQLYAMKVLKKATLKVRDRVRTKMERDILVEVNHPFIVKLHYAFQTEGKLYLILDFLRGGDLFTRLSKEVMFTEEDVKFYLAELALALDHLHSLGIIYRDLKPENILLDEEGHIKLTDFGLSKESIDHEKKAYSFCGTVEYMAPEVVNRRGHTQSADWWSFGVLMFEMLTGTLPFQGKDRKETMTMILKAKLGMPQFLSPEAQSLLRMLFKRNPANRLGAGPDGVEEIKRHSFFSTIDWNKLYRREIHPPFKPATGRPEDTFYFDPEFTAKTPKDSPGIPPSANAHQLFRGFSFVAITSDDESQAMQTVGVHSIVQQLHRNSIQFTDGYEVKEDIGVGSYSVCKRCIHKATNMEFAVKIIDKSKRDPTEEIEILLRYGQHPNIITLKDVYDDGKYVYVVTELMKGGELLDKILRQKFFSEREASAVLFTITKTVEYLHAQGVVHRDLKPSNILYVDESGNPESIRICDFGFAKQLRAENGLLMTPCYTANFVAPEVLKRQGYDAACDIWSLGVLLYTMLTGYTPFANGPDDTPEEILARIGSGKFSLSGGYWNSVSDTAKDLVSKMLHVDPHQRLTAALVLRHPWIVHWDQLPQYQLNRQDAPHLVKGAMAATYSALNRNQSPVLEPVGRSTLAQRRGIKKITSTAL
Experiment [5] deals with T3, Dual specificity mitogen-activated protein kinase kinase 4 (Mus musculus) (UniProt P47809).
T3 sequence (whole entry): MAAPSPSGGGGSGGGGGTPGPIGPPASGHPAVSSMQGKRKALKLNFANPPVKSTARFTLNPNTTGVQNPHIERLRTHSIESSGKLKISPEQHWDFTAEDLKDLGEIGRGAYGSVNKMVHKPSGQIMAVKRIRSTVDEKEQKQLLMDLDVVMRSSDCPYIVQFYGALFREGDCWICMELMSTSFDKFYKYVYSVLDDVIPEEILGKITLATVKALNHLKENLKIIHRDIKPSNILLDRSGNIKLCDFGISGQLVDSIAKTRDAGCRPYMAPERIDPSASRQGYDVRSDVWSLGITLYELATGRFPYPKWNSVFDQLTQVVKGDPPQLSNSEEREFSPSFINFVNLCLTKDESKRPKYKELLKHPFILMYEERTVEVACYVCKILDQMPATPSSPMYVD
Nature of the experiment: Inhibition of Mitogen activated protein kinase kinase 4. Also noted: scale not given: the % may be the effect or the level left.

Experiment [6] has as its target Tyrosine-protein kinase Lyn (Homo sapiens, UniProt P07948). Nature of the experiment: Inhibition of Protein tyrosine kinase Lyn.
Experiment [7] has as its target Ribosomal protein S6 kinase alpha-1 (Rattus norvegicus) (UniProt Q63531). Kind of experiment: Inhibition of Ribosomal S6 kinase 1. Also noted: scale not given: the % may be the effect or the level left.
Experiment [8] addresses Cyclin-dependent kinase 7/ cyclin H (Homo sapiens) (UniProt P51946+P50613). Kind of experiment: Inhibition of Cyclin-dependent kinase 7-cyclin H. The class given is protein-complex assay. Also on record: scale not given: the % may be the effect or the level left.
Experiment [9] addresses T2, Ribosomal protein S6 kinase alpha-3. The experiment is described as §2.
Experiment [10] has as its target T4, Protein kinase C beta type (Homo sapiens, UniProt P05771). Nature of the experiment: Inhibitory concentration against human protein kinase C-betaII using histone as substrate.
In experiment [11] the target is T5, 3-phosphoinositide-dependent protein kinase 1 (Homo sapiens) (UniProt O15530).
T5 sequence (whole entry): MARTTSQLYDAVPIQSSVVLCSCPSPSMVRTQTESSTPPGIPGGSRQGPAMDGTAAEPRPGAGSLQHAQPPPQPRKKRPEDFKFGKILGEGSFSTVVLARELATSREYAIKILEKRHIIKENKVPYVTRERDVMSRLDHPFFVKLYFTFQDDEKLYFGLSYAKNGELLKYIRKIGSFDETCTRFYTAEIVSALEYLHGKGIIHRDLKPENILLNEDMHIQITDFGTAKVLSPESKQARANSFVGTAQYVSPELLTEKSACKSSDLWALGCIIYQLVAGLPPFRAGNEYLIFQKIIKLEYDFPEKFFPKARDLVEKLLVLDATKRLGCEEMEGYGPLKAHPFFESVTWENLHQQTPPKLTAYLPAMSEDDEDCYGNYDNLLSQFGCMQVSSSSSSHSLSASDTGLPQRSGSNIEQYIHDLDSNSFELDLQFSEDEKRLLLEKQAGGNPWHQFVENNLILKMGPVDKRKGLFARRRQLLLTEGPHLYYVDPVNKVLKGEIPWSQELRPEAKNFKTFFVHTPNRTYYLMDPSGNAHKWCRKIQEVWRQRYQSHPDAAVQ
Nature of the experiment: (§3) Inhibition of PDK1. Also noted: scale not given: the % may be the effect or the level left.

Experiment [12] has as its target Tyrosine-protein kinase Fes/Fps (Homo sapiens) (UniProt P07332). Kind of experiment: Inhibition of Fes kinase. Also on record: scale not given: the % may be the effect or the level left.
The target in experiment [13] is Tyrosine-protein kinase SYK (Homo sapiens) (UniProt P43405). Nature of the experiment: Inhibition of Syk protein tyrosine kinase. Also on record: scale not given: the % may be the effect or the level left.
In experiment [14] the target is Cyclin-dependent kinase 2/cyclin A (Homo sapiens) (UniProt P24941+P20248+P78396). Kind of experiment: Inhibition of Cyclin-dependent kinase 2-cyclin A. The class given is protein-complex assay. Also noted: scale not given: the % may be the effect or the level left.
The target in experiment [15] is Protein kinase C gamma type (Homo sapiens, UniProt P05129). Nature of the experiment: Inhibitory activity of 10 uM compound against protein kinase C-gamma using histone as substrate.
Experiment [16] addresses Mitogen-activated protein kinase 9 (Homo sapiens) (UniProt P45984). Nature of the experiment: Inhibition of c-Jun N-terminal kinase 2-alpha 2. Also noted: scale not given: the % may be the effect or the level left.
Experiment [17] concerns the target 3-phosphoinositide-dependent protein kinase 1 (Homo sapiens, UniProt O15530). The description is as §3.
Experiment [18] deals with T6, Dual specificity mitogen-activated protein kinase kinase 6 (Homo sapiens) (UniProt P52564).
T6 sequence (whole entry): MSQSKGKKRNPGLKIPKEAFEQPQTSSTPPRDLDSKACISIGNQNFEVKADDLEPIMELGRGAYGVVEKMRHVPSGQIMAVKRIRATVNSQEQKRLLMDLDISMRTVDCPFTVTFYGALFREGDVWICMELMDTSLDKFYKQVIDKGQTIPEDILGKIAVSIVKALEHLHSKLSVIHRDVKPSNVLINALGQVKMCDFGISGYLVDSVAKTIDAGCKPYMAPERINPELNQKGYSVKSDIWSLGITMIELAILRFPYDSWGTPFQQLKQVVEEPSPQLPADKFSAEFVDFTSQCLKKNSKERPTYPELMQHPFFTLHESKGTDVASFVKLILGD
Nature of the experiment: Inhibition of Mitogen activated protein kinase kinase 6. Also noted: scale not given: the % may be the effect or the level left.

The target in experiment [19] is Insulin receptor (Homo sapiens) (UniProt P06213). Nature of the experiment: Inhibition of IR kinase. Also noted: scale not given: the % may be the effect or the level left.
Insulin receptor (Homo sapiens), sequence (P06213 28-758 limits assumed): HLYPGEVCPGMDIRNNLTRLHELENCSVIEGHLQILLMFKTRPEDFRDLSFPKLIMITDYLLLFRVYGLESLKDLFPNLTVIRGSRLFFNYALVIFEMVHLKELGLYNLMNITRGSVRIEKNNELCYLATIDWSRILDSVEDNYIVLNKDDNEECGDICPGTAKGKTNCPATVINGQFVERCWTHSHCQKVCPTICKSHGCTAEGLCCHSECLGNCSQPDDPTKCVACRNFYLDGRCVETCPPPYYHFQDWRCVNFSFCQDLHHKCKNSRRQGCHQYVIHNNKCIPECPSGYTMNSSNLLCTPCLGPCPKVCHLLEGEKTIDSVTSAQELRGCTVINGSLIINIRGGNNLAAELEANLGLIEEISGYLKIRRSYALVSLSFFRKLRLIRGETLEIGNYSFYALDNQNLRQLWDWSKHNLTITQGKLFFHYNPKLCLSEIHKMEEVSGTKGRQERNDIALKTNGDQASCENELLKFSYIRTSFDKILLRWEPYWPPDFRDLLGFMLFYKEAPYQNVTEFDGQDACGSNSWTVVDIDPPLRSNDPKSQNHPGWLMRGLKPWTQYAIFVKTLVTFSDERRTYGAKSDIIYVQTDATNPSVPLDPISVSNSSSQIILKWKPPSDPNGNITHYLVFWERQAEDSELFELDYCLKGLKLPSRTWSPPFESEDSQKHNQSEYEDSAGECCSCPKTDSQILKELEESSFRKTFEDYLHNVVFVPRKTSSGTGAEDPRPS
Insulin receptor (Homo sapiens), sequence (P06213 763-1382 limits assumed): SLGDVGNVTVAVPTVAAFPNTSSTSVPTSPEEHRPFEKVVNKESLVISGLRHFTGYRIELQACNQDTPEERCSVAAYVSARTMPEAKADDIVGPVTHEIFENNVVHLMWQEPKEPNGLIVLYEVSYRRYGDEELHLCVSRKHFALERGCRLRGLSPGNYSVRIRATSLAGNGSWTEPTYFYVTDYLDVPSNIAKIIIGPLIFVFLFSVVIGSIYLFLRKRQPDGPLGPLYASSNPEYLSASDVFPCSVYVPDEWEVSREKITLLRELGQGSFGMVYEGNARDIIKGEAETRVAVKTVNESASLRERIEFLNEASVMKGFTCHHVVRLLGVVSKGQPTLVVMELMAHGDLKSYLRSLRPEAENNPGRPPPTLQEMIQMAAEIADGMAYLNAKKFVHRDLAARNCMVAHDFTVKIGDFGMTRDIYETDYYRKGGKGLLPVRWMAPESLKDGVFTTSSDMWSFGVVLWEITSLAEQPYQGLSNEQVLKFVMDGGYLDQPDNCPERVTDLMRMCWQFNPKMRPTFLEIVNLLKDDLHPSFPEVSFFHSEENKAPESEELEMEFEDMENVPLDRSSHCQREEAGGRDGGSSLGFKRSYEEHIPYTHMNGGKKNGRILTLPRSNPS
For experiment [20], the target named is Glycogen synthase kinase-3 beta (Homo sapiens, UniProt P49841). Nature of the experiment: Effective concentration of compound against glycogen synthase kinase-3 in HEK293 cells. The class given is functional, cell-based. In short, it runs like this:
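HEK293 cells exposed to compound; glycogen synthase activity then measured in cell extracts as ¹⁴C-UDP glucose incorporation into glycogen. EC₅₀ averaged from triplicate determinations.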

The target in experiment [21] is CDK6/cyclin D3 (Homo sapiens) (UniProt P30281+Q00534). Kind of experiment: Inhibition of Cyclin-dependent kinase 6-cyclin D3. The class given is protein-complex assay. Also noted: scale not given: the % may be the effect or the level left.
The target of experiment [22] is MAP kinase-activated protein kinase 2 (Homo sapiens) (UniProt P49137). Nature of the experiment: Inhibition of MAP kinase-activated protein kinase 2. Also noted: scale not given: the % may be the effect or the level left.
Experiment [23] addresses T1, Ribosomal protein S6 kinase alpha-5. Described as §1.
The target of experiment [24] is T4, Protein kinase C beta type. Nature of the experiment: Inhibition of protein kinase C-betaII at 10 uM.
Experiment [25] relates to Casein kinase I (Saccharomyces cerevisiae). Nature of the experiment: Inhibition of Casein kinase I. Also on record: scale not given: the % may be the effect or the level left.

Mitogen-activated protein kinase 11 (Homo sapiens), sequence (Q15759 whole entry): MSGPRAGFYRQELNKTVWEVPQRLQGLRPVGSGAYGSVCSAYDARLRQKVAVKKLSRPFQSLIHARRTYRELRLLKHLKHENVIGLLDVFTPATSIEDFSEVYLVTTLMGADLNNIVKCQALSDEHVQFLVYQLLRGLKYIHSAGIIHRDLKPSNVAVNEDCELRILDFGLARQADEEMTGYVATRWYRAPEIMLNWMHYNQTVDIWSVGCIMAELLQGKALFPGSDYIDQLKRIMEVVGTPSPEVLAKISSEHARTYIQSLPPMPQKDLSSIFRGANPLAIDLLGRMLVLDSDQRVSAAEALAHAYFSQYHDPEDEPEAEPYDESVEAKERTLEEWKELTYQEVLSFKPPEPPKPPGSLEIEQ
Tyrosine-protein kinase Fyn (Homo sapiens), sequence (P06241 2-537 limits assumed): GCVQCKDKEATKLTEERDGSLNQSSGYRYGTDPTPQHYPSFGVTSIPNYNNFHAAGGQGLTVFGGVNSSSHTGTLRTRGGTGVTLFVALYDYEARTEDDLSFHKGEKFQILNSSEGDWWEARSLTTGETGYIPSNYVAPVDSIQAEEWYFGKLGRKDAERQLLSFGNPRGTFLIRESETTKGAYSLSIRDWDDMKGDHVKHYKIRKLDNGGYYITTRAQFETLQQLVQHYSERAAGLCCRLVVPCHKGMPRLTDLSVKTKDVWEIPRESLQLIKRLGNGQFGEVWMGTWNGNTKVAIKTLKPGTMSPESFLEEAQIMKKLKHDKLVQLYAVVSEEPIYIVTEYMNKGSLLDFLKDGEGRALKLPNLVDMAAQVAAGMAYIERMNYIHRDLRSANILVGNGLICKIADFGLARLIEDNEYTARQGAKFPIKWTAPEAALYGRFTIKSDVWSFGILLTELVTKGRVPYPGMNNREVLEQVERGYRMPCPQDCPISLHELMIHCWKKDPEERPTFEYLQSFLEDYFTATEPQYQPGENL
Tyrosine-protein kinase Fes/Fps (Homo sapiens), sequence (P07332 whole entry): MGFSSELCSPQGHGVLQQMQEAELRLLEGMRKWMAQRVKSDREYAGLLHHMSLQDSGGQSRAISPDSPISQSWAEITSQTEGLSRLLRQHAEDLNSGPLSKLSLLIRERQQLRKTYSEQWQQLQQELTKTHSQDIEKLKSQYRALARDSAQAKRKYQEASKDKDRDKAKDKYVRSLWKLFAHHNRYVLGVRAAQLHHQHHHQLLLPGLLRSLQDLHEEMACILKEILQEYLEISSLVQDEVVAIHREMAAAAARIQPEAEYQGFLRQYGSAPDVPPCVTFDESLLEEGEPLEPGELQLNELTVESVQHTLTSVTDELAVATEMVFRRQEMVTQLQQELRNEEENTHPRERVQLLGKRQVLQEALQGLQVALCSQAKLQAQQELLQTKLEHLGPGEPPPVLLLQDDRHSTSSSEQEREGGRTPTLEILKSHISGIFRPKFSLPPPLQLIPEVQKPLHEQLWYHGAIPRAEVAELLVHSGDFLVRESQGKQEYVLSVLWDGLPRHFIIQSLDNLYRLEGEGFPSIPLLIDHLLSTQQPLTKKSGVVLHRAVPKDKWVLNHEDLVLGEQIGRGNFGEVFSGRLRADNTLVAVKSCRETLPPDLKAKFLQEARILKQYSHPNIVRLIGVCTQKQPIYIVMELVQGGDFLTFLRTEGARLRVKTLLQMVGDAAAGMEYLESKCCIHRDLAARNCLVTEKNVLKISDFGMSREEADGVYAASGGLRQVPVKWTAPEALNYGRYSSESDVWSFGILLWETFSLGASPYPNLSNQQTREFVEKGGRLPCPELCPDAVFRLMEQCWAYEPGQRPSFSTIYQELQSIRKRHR
Ribosomal protein S6 kinase alpha-1 (Rattus norvegicus), sequence (Q63531 whole entry): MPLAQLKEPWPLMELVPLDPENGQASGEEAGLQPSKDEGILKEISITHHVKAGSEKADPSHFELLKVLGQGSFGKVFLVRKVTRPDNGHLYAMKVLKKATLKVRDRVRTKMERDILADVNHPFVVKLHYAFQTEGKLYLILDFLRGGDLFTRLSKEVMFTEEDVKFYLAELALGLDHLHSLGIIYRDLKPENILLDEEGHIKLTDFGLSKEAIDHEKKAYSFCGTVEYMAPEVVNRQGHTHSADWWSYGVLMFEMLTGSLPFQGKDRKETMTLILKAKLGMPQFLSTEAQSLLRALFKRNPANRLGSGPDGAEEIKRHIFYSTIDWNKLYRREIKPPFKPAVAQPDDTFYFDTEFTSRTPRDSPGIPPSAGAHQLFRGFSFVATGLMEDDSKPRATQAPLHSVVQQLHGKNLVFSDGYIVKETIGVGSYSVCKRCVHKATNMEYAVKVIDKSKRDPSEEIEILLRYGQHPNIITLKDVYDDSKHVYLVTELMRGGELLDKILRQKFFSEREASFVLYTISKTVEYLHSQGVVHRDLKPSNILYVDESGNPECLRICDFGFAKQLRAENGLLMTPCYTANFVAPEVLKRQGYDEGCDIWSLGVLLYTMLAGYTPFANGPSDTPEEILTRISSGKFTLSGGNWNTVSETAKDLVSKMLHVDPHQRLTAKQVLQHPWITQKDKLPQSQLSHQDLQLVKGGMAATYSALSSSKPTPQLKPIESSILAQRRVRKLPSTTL
Mitogen-activated protein kinase 9 (Homo sapiens), sequence (P45984 whole entry, looked up): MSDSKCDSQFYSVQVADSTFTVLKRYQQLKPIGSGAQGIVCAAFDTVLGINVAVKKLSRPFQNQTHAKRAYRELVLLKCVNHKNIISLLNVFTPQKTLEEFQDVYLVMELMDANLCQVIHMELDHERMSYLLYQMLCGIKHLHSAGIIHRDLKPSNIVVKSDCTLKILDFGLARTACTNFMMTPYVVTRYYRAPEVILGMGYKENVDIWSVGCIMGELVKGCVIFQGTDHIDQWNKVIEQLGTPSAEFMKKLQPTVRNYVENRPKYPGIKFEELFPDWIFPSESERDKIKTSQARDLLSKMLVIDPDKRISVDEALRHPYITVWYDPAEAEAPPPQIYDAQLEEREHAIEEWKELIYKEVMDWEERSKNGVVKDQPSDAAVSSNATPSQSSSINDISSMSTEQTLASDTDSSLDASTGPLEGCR

Take `COc1ccccc1C1=C(c2cn(CCCNC(=O)OC(C)(C)C)c3ncccc23)C(=O)NC1=O`: the Activity in experiment [1] was 61%; in experiment [2], 106%; in [3] it was 63%; in experiment [4], 24%; in experiment [5], 101%; in experiment [7], 38%. In addition, the Activity in experiment [8] worked out at 60%; in [11], 20%; in experiment [12], 87%; in experiment [13], 88%; in experiment [14], 2%; in [16] it was 84%. Also, the Activity in [18] was found to be 95%; in [19] it was 94%; in experiment [21], 24%. Moreover, the half-maximal inhibitory concentration (IC50) in experiment [6] was 1800 nM; in experiment [9] it was 640 nM; in experiment [10], 2260 nM; in [17], 570 nM. In experiment [15], this molecule had an inhibition of less than 50%. The molecule also yielded an EC50 in experiment [20] of 40 nM.
Regarding `COCCCn1cc(C2=C(c3ccccc3O)C(=O)NC2=O)c2cccnc21`, the Activity in [1] turned out to be 57%; in experiment [2] it was 102%; in experiment [3] it was 94%; in experiment [4], 33%; in experiment [22], 97%; in experiment [5], 86%. For the same molecule, the Activity in experiment [7] worked out at 48%; in experiment [8] it was 47%; in experiment [11], 78%; in experiment [12], 79%; in experiment [13], 86%; in experiment [14], 9%. The Activity in experiment [16] came out at 63%; in experiment [18], 83%; in [19] it was 88%; in [21], 50%. The IC50 was found to be 2000 nM in experiment [9] and 4360 nM in experiment [10]. Further, the inhibition in experiment [15] was less than 50%.
For `O=C1NC(=O)C(c2cn(CCCO)c3ncccc23)=C1c1ncc(C(F)(F)F)cc1Cl`, the Activity in [2] was 94%; in [3], 89%; in experiment [4] it was 60%; in [22], 85%; in experiment [5] it was 87%; in [7] it was 66%. For the same molecule, the Activity in experiment [8] worked out at 59%; in experiment [11], 79%; in [12], 81%; in experiment [13], 76%; in experiment [14], 25%; in experiment [16], 93%. The Activity turned out to be 66% in experiment [25], 86% in experiment [18], 95% in experiment [19] and 59% in [21]. This molecule also yielded a 50% inhibitory concentration (IC50) in [23] of more than 10000 nM. Further, the inhibition in experiment [24] and in experiment [15] was less than 50% each time. In [20], this molecule returned a 50% effective concentration (EC50) of 620 nM.
